LMPTP block – LMPTP phosphatase inhibitors, primary screen, biochemical, fluorescence intensity, uHTS; recombinant LMPTP-A, OMFP fluorogenic substrate; inhibition, % at 20 µM; 0.22% of 360,000 active;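 active means compounds that cut the enzyme signal by at least half of the control window in the single-dose screen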;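 further: plate controls were DMSO wells with enzyme plus substrate for no effect and substrate without enzyme for full effect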
Target sequence (P24666 whole entry, looked up): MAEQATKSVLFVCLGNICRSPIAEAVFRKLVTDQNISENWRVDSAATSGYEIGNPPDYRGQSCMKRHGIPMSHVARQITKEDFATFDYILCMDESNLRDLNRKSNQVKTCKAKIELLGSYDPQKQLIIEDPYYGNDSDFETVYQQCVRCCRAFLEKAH
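Assay system: LMPTP-A, protein tyrosine phosphatase of low molecular weight / Medium: pH 6.0 Bis-Tris buffer with DTT and Triton X-100 / Schedule: 50 min enzyme reaction at room temperature, protected from light / Measured by: endpoint fluorescence intensity from OMFP dephosphorylation / Read-out basis: % inhibition relative to no-enzyme and uninhibited control wells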
STEP block – STEP phosphatase inhibitors, primary screen, biochemical, fluorescence intensity, uHTS; Tyrosine-protein phosphatase non-receptor type 5 (Homo sapiens), P54829; recombinant STEP, OMFP fluorogenic substrate; inhibition, % at 20 µM; 0.25% of 360,000 active; AID 588621, 2011;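 active means inhibition at 20 µM, scaled per plate between control wells, above about 37%, limit read from the data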;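 further: 0% = DMSO with enzyme and substrate and 100% = substrate only without enzyme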
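Test system: STEP tyrosine phosphatase / Reagent: OMFP at 25 µM / Doses: 20 µM, 1% DMSO / Read-out: percent inhibition scaled to no-enzyme and uninhibited-enzyme controls, plate-pattern corrected / Detection: FITC-channel fluorescence of OMFP product / Medium: Bis-Tris buffer pH 6.0, 2.5 mM DTT, 0.005% Tween 20 / Schedule: 20 min at room temperature, dark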
DNMT1 block – human DNMT1 methyltransferase inhibitors, primary screen, biochemical, molecular beacon, fluorescence, HinP1I cleavage, uHTS | DNA (cytosine-5)-methyltransferase 1 (Homo sapiens), P26358 | inhibition (reported as % activation of signal), % at 10 µM | 0.83% of 360,000 active; in the data active means inhibition above about 50%
Scp-1 inhibitor – Scp-1 phosphatase inhibitors, primary screen, biochemical, colorimetric, uHTS; 0.88% of 340,000 active; Recombinant Scp1, phosphopeptide, malachite green phosphate absorbance; Carboxy-terminal domain RNA polymerase II polypeptide A small phosphatase 1 (Homo …; AID 493091, 2011; inhibition, % at 20 µM;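 active means inhibition above about 50% at 20 µM, limit read from the data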;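 further: plate controls were DMSO wells with enzyme for no effect and wells lacking enzyme for full effect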
Target sequence (Q9GZU7 76-261 limits assumed): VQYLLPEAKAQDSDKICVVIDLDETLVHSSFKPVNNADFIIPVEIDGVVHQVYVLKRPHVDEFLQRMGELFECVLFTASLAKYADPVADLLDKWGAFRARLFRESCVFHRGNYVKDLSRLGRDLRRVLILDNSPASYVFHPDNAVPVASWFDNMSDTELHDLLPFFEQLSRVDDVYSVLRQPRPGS
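Test system: SCP-1 catalytic domain; Buffer or medium: Acidic Tris acetate buffer with magnesium and detergent; Also added: Phosphorylated 17-residue peptide substrate; Compound: single 20 µM dose, 1% DMSO; Schedule: enzyme reaction 45 min at room temperature, colour 5 min, stabilisation 30 min; Signal: Phosphate-binding colour reagent, absorbance read at 630 nm.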
SUMO1 PPI mod – modulators of SUMO1 protein-protein interactions, primary screen, biochemical, uHTS; 0.33% of 360,000 active; Small ubiquitin-related modifier 1 (Homo sapiens), P63165; SUMO1 binding to a labelled peptide, TR-FRET, 1 h; inhibition, % at 20 µM; in the data active means inhibition above about 37%
Target sequence (P63165 whole entry, looked up): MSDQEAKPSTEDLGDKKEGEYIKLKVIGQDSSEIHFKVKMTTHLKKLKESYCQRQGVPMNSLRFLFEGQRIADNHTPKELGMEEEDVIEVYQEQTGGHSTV
Scp-1 conf – Scp-1 phosphatase inhibitors, retest, confirmation, biochemical, colorimetric, single concentration. shares compounds with Scp-1 inhibitor. inhibition, % at 20 µM. 61% of 2,500 active. recombinant SCP-1 catalytic domain, phosphate release, malachite green absorbance. AID 540281, 2011;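 further: plate controls were DMSO with enzyme for no effect and buffer wells lacking enzyme for full effect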
MG interference – colorimetric readout interference by compounds, confirmation, artefact control for Scp-1 inhibitor project, biochemical, single concentration; shares compounds with Scp-1 inhibitor; Colorimetric interference counterscreen, malachite green absorbance 630 nm; apparent inhibition (interference), % at 20 µM; 2,500 tested, under 10 active; AID 540313, 2011;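 further: compounds added after enzyme reaction finished so only phosphate colour detection is probed; plate controls were DMSO wells with completed Scp-1 reaction for no effect and substrate wells lacking enzyme for full effect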
Scp1 DSF – Scp-1 binding by thermal shift, confirmation, orthogonal assay for Scp-1 inhibitor project, biophysical, differential scanning fluorimetry; shares compounds with Scp-1 inhibitor; Recombinant SCP1, Sypro Orange thermal shift Tm; thermal shift relative to vanadate control, % at 40 µM; 25% of 1,500 active; AID 540329, 2011;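 active means substances whose mean melting-temperature shift, as a percentage of the reference inhibitor's shift, reaches about 5.3%, limit read from the data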;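 further: 0% = Tm of DMSO wells and 100% = Tm with sodium orthovanadate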
Starred values were filed as active, the others as inactive; / = no result given. This is a sample that favours compounds with a hit; in the whole collection about 1.7% have one here.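 How the source made its calls, unless noted: active means inhibition of at least 30% at 20 µM; inactive means the rest.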

SMILES	LMPTP block	STEP block	DNMT1 block	Scp-1 inhibitor	SUMO1 PPI mod	Scp-1 conf	MG interference	others
COc1cc(C(=O)Nc2ccc3c(c2)Cc2ccccc2-3)cc(OC)c1OC	0.1	-0.7	-4.6	-0.9	3.5	/	/
N/C(=N/OC(=O)c1ccccc1Cl)c1ncc([N+](=O)[O-])s1	0.5	0.3	-14.2	-0.7	-16.3	/	/
CC(C)c1ccc2oc(-c3ccc(NC(=O)c4ncn[nH]4)cc3)nc2c1	3.1	13.4	36.6	91.5*	46.6*	52.8*	-6.5	Scp1 DSF=-14.1
CC(C)(C)c1ccc(S(=O)(=O)NC(=O)C2(C)CCN2C(=O)CC2CCCCC2)cc1 (stereo unspecified)	-0.6	-1.9	27.5	/	1.9	/	/
Cn1c(SCc2cc(=O)n3cc(Br)ccc3n2)nnc1C1COc2ccccc2O1 (stereo unspecified)	0.4	2.7	35.4	61.4*	-17.3	40.6*	-21.1	Scp1 DSF=-17.4
N=C1/C(=C\c2ccc(Br)o2)C(=O)N=C2SC(CC(=O)N3CCOCC3)=NN12	2.3	4.0	47.4	78.0*	27.5	36.3*	-18.1	Scp1 DSF=6.8*
COc1cc(C(=O)N[C@H](C(=O)Nc2nnc(C3CC3)s2)C(C)C)cc(OC)c1OC	-0.5	-0.3	0.9	-1.7	-5.0	/	/
Cc1ccccc1N1CCN(C2CCCN(C(=O)CSc3ccccn3)C2)CC1 (stereo unspecified)	-1.8	-2.2	0.6	/	-3.7	/	/
CC1=NNC(=O)C1CCC(=O)N/N=C(\C)c1ccccc1 (stereo unspecified)	0.1	4.9	-0.2	5.2	-15.2	-3.2	-6.5
O=C(NS(=O)(=O)c1ccccc1)c1cccc(Br)c1	-1.6	-1.8	1.6	61.9*	4.6	-4.9	-9.5
O=C(Cn1nnc(-c2ccccc2)n1)NNC(=O)c1ccccc1	-1.0	-0.3	2.7	-0.3	0.9	/	/
COc1ccc(NC(=O)[C@H](C)NC(=O)[C@@H]2Cc3ccccc3CN2C(=O)OC(C)(C)C)cc1	-0.5	-3.3	-1.4	0.3	-0.7	/	/
Cc1ccc(C(=O)OCC(=O)c2ccc(CC(=O)N3CCOCC3)s2)cc1C	3.9	2.7	16.9	55.5*	-5.8	56.6*	-15.6	Scp1 DSF=3.5
CC(C)Oc1ccccc1NC(=O)CSc1nccn1C	-0.1	-0.3	-0.9	1.6	-2.4	/	/
C/C(=N\NC(=O)c1cccc(S(=O)(=O)N2CCOCC2)c1)c1ccc(C)cc1	-0.4	-3.8	0.6	-10.4	5.3	/	/
CCOC(=O)CN1C(=O)N[C@@H](c2cccc(F)c2)C(C(=O)OC)=C1C	-1.0	1.1	5.9	-4.4	3.9	/	/
Cc1ccc(C(=O)NC(=S)N2CCCCCC2)cc1	-2.2	-1.9	0.5	-7.2	3.7	/	/
O=Cc1ccc(OCc2cccc(C(F)(F)F)c2)cc1O	2.9	8.3	-0.3	61.6*	6.0	-22.7	-23.6
COc1cc2cnc(-c3ccccc3)c(-c3cccc(C(F)(F)F)c3)c2cc1OC	4.4	0.5	-13.7	52.6*	5.7	-9.9	-9.0
Cc1ccc(S(=O)(=O)N(Cc2ccccc2)Cc2ccco2)cc1	2.9	2.6	-4.5	-9.4	-0.6	/	/
COc1cccc2cc(C(=O)NCc3ccco3)c(=Nc3ccc(C(=O)O)cc3)oc12	0.4	0.1	-4.5	56.2*	-17.4	31.8*	-19.4	Scp1 DSF=-0.1
Cc1nnc(SCC2=C(C(=O)O)N3C(=O)C(NC(=O)Cn4nc(C(F)F)c(Cl)c4C)C3SC2)s1 (stereo unspecified)	1.9	6.7	0.4	42.0	16.2	/	/
C/C(=N\Nc1nncc2ccccc12)c1ccc(C(C)(C)C)cc1	3.6	0.7	-1.6	57.4*	-6.1	-7.4	-5.2
Cc1ccc(C(=O)N/C(=C\c2ccco2)C(=O)NCCN2CCOCC2)cc1	-2.4	-0.6	0.0	75.2*	-4.4	-18.4	-15.6
C(=C\c1ccccc1)/CN1CCN(Cc2nc(Cc3ccccc3)no2)CC1	-0.9	-1.5	10.2	53.2*	-2.5	-5.6	-3.8
SMILES	LMPTP block	STEP block	DNMT1 block	Scp-1 inhibitor	SUMO1 PPI mod	Scp-1 conf	MG interference	others
O=C(CSc1n[nH]c(C2CCCC2)n1)NC1CCCC1	1.0	-3.8	0.6	63.9*	-1.7	1.7	-4.6
COc1ccccc1-n1cnc2c(c1=O)c1nc3ccccc3nc1n2-c1ccc(C)cc1	4.8	2.1	-5.7	87.5*	-4.2	34.0*	-12.3	Scp1 DSF=-12.4
Cc1ccc(CNC(=O)c2cc(=O)c3cc(C)ccc3o2)cc1	28.7	24.4	2.1	60.5*	11.7	19.8	-15.1
O=C(O)c1cccc2c1/C(=N/Nc1ccc([N+](=O)[O-])cc1[N+](=O)[O-])c1ccccc1-2	12.6	17.2	-2.7	85.6*	-4.4	56.5*	-14.5	Scp1 DSF=12.0*
CCOc1ccc(NC(=O)c2ccc(N)cc2)cc1	-0.6	-0.9	-2.4	-9.1	-1.0	/	/
COc1cccc(N2[C@@H](CC(=O)O)c3cc(C(F)(F)F)ccc3S2(=O)=O)c1	0.2	-1.7	14.5	104.5*	9.2	69.2*	-19.1	Scp1 DSF=3.4
CCCCn1c2c(c(=N)c3c1CCC3)CCC2	0.5	-3.1	0.9	93.8*	5.2	-11.4	-15.3

Source: PubChem BioAssay
